# pIC50: −log10 of the molar value. Calls of active or inactive are those of the source. The rule behind the calls is not given here.
# How the values were obtained:
# [1] = Metabolic stability of the compound in mouse liver microsomes assessed as clearance at 10 uM incubated for 10 mins in presence of NADPH by UPLC-MS analysis; format: ADME, Microsome
# [2] = tested on: RPMI-7951; assay: cells; settings: Homo sapiens, RPMI-7951, 72 h
# [3] = tested on: MDA-MB-435/LCC6MDR1; assay: cells; settings: Homo sapiens, MDA-MB-435, 72 h
# [4] = Metabolic stability of the compound in rat liver microsomes assessed as clearance at 10 uM incubated for 10 mins in presence of NADPH by UPLC-MS analysis; format: ADME, Microsome
# [5] = tested on: SK-BR-3; assay: cells; settings: Homo sapiens, SK-BR-3, 72 h
# [6] = tested on: MDA-MB-453; assay: cells; settings: Homo sapiens, MDA-MB-453, 72 h
# [7] = Metabolic stability of the compound in human liver microsomes assessed as half life at 10 uM incubated for 10 mins in presence of NADPH by UPLC-MS analysis; format: ADME, Microsome
# [8] = tested on: MDA-MB-435; assay: cells; settings: Homo sapiens, MDA-MB-435, 72 h
# [9] = Metabolic stability of the compound in human liver microsomes assessed as clearance at 10 uM incubated for 240 mins in presence of NADPH by UPLC-MS analysis; settings: 4 h
# [10] = Metabolic stability of the compound in rat liver microsomes assessed as half life at 10 uM incubated for 10 mins in presence of NADPH by UPLC-MS analysis; format: ADME, Microsome
# [11] = Resistance index, ratio of IC50 for antiproliferation activity against human MDA-MB-435/LCC6MDR cells to IC50 for antiproliferation activity against human MDA-MB-435 cells assessed as cell growth inhibition measured after 72 hrs by MTS assay; format: functional
# [12] = Metabolic stability of the compound in mouse liver microsomes assessed as half life at 10 uM incubated for 10 mins in presence of NADPH by UPLC-MS analysis; format: ADME, Microsome
# [13] = tested on: A-375; assay: cells; settings: Homo sapiens, A-375, 72 h
# [14] = tested on: OVCAR-3; assay: cells; settings: Homo sapiens, OVCAR-3, 72 h
# [15] = tested on: OVCAR-8; assay: cells; settings: Homo sapiens, OVCAR-8, 72 h
# [16] = tested on: A-375; assay: Induction of apoptosis in human A-375 cells assessed as increase in cleaved PARP level after 24 hrs by Western blot analysis; format: functional, cell-based
# How it was run: (§1)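 A375 cells (2 × 10⁶ per 10-cm dish) attached overnight, then treated 24 h in DMEM with 1, 5 or 10 μM. Lysed in RIPA with protease/phosphatase inhibitors; protein measured by Bradford. 50 μg run on SDS-PAGE, transferred to PVDF, blocked in 5% milk, probed overnight at 4°C for survivin, cleaved PARP, cIAP1, XIAP, Livin, with HRP-GAPDH as loading control; ECL detection.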
# [17] = tested on: A-375; assay: Downregulation of survivin protein expression in human A-375 cells measured after 24 hrs by Westernblot analysis; format: functional, cell-based; how it was run: as §1
# [18] = tested on: A-375; assay: Downregulation of survivin protein expression in human A-375 cells at 10 uM measured after 24 hrs by Westernblot analysis; format: functional, cell-based; how it was run: as §1
# [19] = tested on: SK-OV-3; assay: Downregulation of survivin protein expression in human SK-OV-3 cells measured after 24 hrs by Westernblot analysis; format: functional, cell-based
# How it was run: (§2)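 Ovarian cancer cells treated 24 h at 2 and 4 μM, or vehicle, in serum-free RPMI 1640. Lysed in RIPA with protease inhibitor; 100 μg protein per lane run on 10% SDS-PAGE, transferred to PVDF, blocked in 5% milk. Probed for survivin, MCL1 and GAPDH; HRP secondary with ECL detection.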
# [20] = tested on: OVCAR-8; settings: Homo sapiens, dose 20.0 mg/kg, time 15.0 day
# [21] = tested on: OVCAR-8; assay: Antitumor activity against luciferase-tagged human OVCAR-8 cells xenografted into left side ovarian bursa of NSG mouse assessed as reduction in number of metastatic tumor in stomach at 20 mg/kg, ip administrated […] by histological analysis; format: functional, organism-based
# [22] = tested on: OVCAR-3; assay: Downregulation of survivin protein expression in human OVCAR-3 cells measured after 24 hrs by Westernblot analysis; format: functional, cell-based; how it was run: as §2
# [23] = Toxicity in NSG mouse xenografted with human A-375 cells assessed as reduction in body weight at 40 mg/kg, ip administrated 3 times a week for 15 days; format: organism-based; settings: in vivo, 360 h, time 15 day
# [24] = tested on: OVCAR-8; assay: Antitumor activity against human OVCAR-8 cells xenografted in NSG mouse assessed as tumor weight at 20 mg/kg, ip administrated 3 times a week for 15 days; settings: time 15 day
# [25] = tested on: OVCAR-8; assay: Antitumor activity against luciferase-tagged human OVCAR-8 cells xenografted into left side ovarian bursa of NSG mouse assessed as reduction in number of metastatic tumor in intestine at 20 mg/kg, ip administrated 3 times a week for 15 days by histological analysis; format: functional, organism-based; settings: time 15.0 day
# [26] = tested on: A-375; assay: Induction of apoptosis in human A-375 cells assessed as increase in cleaved […] level after 24 hrs by Western blot analysis; format: functional, cell-based
# [27] = tested on: A-375; assay: Antitumor activity against human A-375 cells xenografted in NSG mouse assessed as reduction in tumor weight at 40 mg/kg, ip administrated 3 times a week for 15 days; format: functional; set-up: scale not given: the % may be the effect or the level left; settings: time 15 day
# [28] = tested on: OVCAR-8; assay: Antitumor activity against luciferase-tagged human OVCAR-8 cells xenografted into left side ovarian bursa of NSG mouse assessed as reduction in number of metastatic tumor in kidney at 20 mg/kg, […] by histological analysis; format: functional, organism-based
# [29] = Toxicity in NSG mouse xenografted with human A-375 cells assessed as reduction in body weight at 20 mg/kg, ip administrated 3 times a week for 15 days; format: organism-based; settings: in vivo, 360 h, time 15 day
# [30] = tested on: OVCAR-8; assay: Antitumor activity against luciferase-tagged human OVCAR-8 cells xenografted into left side ovarian bursa of NSG mouse assessed as reduction in number of metastatic tumor in spleen at 20 mg/kg, […] by histological analysis; format: functional, organism-based
# [31] = tested on: A-375; assay: Antitumor activity against human A-375 cells xenografted in NSG mouse assessed as reduction in tumor weight at 20 mg/kg, ip administrated 3 times a week for 15 days; format: functional; set-up: scale not given: the % may be the effect or the level left; settings: time 15 day
# [32] = tested on: A-375; assay: Antitumor activity against human A-375 cells xenografted in NSG mouse assessed as tumor growth inhibition at 20 to 40 mg/kg, ip administrated 3 times a week for 15 days; format: functional, organism-based; settings: dose 20-40 mg/kg, time 15.0 day
# [33] = tested on: OVCAR-8; assay: Antitumor activity against luciferase-tagged human OVCAR-8 cells xenografted into left side ovarian bursa of NSG mouse assessed as reduction in number of metastatic tumor at 20 mg/kg, ip administrated 3 times a week for 15 days by histological analysis; settings: time 15.0 day
# [34] = tested on: OVCAR-8; assay: Downregulation of survivin protein expression in human OVCAR-8 cells measured after 24 hrs by Westernblot analysis; format: functional, cell-based; how it was run: as §2
# [35] = Toxicity in NSG mouse xenografted with human OVCAR-8 cells assessed as reduction in body weight at 20 mg/kg, ip administrated 3 times a week for 15 days; format: organism-based; settings: in vivo, 360 h, time 15 day
SMILES,CLH [1],pIC50 [2],pIC50 [3],CLH [4],pIC50 [5],pIC50 [6],t1/2 [7],pIC50 [8],CLH [9],t1/2 [10],t1/2 [12],pIC50 [13],pIC50 [14],pIC50 [15],Ratio IC50 [11],Activity [16],Activity [17],Activity [19],Activity [22],Activity [34],also measured
CC(C)c1ccc(COCc2cc(-c3cncc4ccccc34)c(O)c3ncccc23)cc1,19.9 µL/min/mg,6.30,6.00,36.7 µL/min/mg,5.82,5.89,1.4 h,6.22,16.3 µL/min/mg,0.6 h,1.2 h,6.22,–,–,1.6,–,–,–,–,–,–
CC(C)c1ccc(COCc2cc(-c3ccccc3)c(O)c3ncccc23)cc1,5.5 µL/min/mg,6.15,5.85,9.2 µL/min/mg,6.10,6.30,–,6.30,3.2 µL/min/mg,2.5 h,–,6.30,5.89,5.59,2.6,Active,–,–,–,–,Activity [18]: inactive
Oc1c(CN2CCCCC2)cc(Cn2ncc(-c3ccc(C(F)(F)F)cc3)n2)c2cccnc12,21.6 µL/min/mg,–,–,14.2 µL/min/mg,–,–,1.5 h,–,15.7 µL/min/mg,1.6 h,–,–,–,–,–,Active,Dose-Dependent Effect,Active,Active,Active,inhibition [20]: Active; Activity [21]: Active; Activity [23]: Non-Toxic; tumor weight [24]: 0.11 g; Activity [25]: inactive; Activity [26]: Active; Activity [27]: 55%; Activity [28]: Active; Activity [29]: Non-Toxic; Activity [30]: Active; Activity [31]: 32%; Activity [32]: Dose-Dependent Effect; Activity [33]: Active; Activity [35]: Non-Toxic

# Now from value to molecule, other results behind:
CLH [1],pIC50 [2],pIC50 [3],CLH [4],pIC50 [5],pIC50 [6],t1/2 [7],pIC50 [8],CLH [9],t1/2 [10],t1/2 [12],pIC50 [13],pIC50 [14],pIC50 [15],SMILES,Ratio IC50 [11],Activity [16],Activity [17],Activity [19],Activity [22],Activity [34],also measured
27.8 µL/min/mg,5.77,6.22,22.6 µL/min/mg,5.57,5.51,1.9 h,5.51,12 µL/min/mg,1 h,0.8 h,6.15,6.00,5.77,Oc1c(CN2CCCC2)cc(Cn2ncc(-c3ccc(Br)cc3)n2)c2cccnc12,0.2,Active,Dose-Dependent Effect,–,–,–,–
24.3 µL/min/mg,6.22,6.05,24.8 µL/min/mg,5.57,5.55,2.3 h,5.59,10 µL/min/mg,0.9 h,1 h,6.22,6.10,5.89,Oc1c(CN2CCCC2)cc(Cn2ncc(-c3cccc(Br)c3)n2)c2cccnc12,0.4,–,–,Active,Active,Active,–
35 µL/min/mg,6.05,5.92,18 µL/min/mg,5.72,5.82,1.3 h,5.66,17.5 µL/min/mg,1.3 h,0.7 h,6.00,6.30,5.77,Oc1c(CN2CCCCC2)cc(Cn2ncc(-c3ccc(Br)cc3)n2)c2cccnc12,0.5,–,–,–,–,–,–

# From ChEMBL document CHEMBL4828732, “Synthesis and biological evaluation of selective survivin inhibitors derived from the MX-106 hydroxyquinoline scaffold” (Eur J Med Chem, 2021)
